# Results as given in ChEMBL document CHEMBL3414496, “Synthesis and biological evaluation of novel 2-heteroarylimino-1,3-thiazolidin-4-ones as potential anti-tumor agents” (Eur J Med Chem, 2015).
# Columns and labels:
# Assay type in all cases: functional
# HT-29 [1] = test: Induction of GCL expression in human HT-29 cells at 3.8 uM after 6 hrs by Western blotting method
# Summary of the method: (§1)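 HT29 whole-cell lysates in Hepes/KOH pH 7.5 with EDTA, KCl, NP40, DTT, protease inhibitors; 50 µg protein on 10–15% SDS-PAGE, nitrocellulose, overnight 4°C primary antibody (GCL 1:500, HO-1 1:1000), HRP secondary, chemiluminescence. Bands normalized to GAPDH (1:10 000), DMSO ratio set at 1.00; representative of three independent experiments.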
# HT-29 [2] = test: Induction of GCL expression in human HT-29 cells at 10 uM after 4 hrs by Western blotting method; summary of the method: as §1
# HT-29 [3] = test: Induction of GCL expression in human HT-29 cells at 10 uM after 6 hrs by Western blotting method; summary of the method: as §1
Structure (SMILES),fold change (FC) (HT-29 [1]),fold change (FC) (HT-29 [2]),fold change (FC) (HT-29 [3])
COc1ccc(/C=C2\S/C(=N\c3csc(-c4ccc(Cl)cc4)c3)NC2=O)cc1,1.69,–,–
COc1ccc(/C=C2\S/C(=N\c3csc(-c4ccc(Cl)cc4)c3)NC2=O)cc1OC,–,1.16,1.16
